Measurements from different studies.
Protocols differ between the studies behind these lines.
Matrix: Caco-2

SMILES | conditions | quantity | result
O=C1CCC(N2Cc3cc(C4CCN(Cc5ccccc5)CC4)ccc3C2=O)C(=O)N1 (stereo not drawn) | 10 µM, 2 h | Papp | 8.1 ×10⁻⁶ cm/s
Cc1cc(-c2ccnc3[nH]cc(F)c23)cc(F)c1[C@@]1(O)[C@H](C)CN(C(=O)CN)C[C@@H]1C | 10 µM | Papp | 5.2 ×10⁻⁶ cm/s
C[C@@H]1O[C@@H](OC[C@H]2O[C@@H](Oc3c(-c4ccc(O)c(O)c4)oc4cc(O)cc(O)c4c3=O)[C@H](O)[C@@H](O)[C@@H]2O)[C@H](O)[C@H](O)[C@H]1O | 50 µg/mL | Papp A→B | 0.228 ×10⁻⁶ cm/s
O=C(Nc1ccc(OC(F)(F)F)cc1)N[C@H]1CC[C@H](Oc2ccc(C(=O)O)cc2)CC1 |  | Papp | 4.76 ×10⁻⁶ cm/s
COc1ccc(CCC(=O)c2c(O)cc(O[C@@H]3O[C@H](CO)[C@@H](O)[C@H](O)[C@H]3O[C@@H]3O[C@@H](C)[C@H](O)[C@@H](O)[C@H]3O)cc2O)cc1O | 100 µg/mL, 2 h | Papp B→A | 8.96 ×10⁻⁶ cm/s
Cc1cc(-c2ccnc3[nH]cc(F)c23)cc(F)c1[C@@]1(O)[C@H](C)CN(C2CCS(=O)(=O)CC2)C[C@@H]1C | 10 µM | Papp | 14.8 ×10⁻⁶ cm/s
O=S1(=O)OC(c2ccc(O)cc2)(c2ccc(O)cc2)c2ccccc21 |  | Papp | 0.54 ×10⁻⁶ cm/s
C[C@@H]1O[C@@H](OC[C@H]2O[C@@H](Oc3c(-c4ccc(OCCO)c(OCCO)c4)oc4cc(OCCO)cc(O)c4c3=O)[C@H](O)[C@@H](O)[C@@H]2O)[C@H](O)[C@H](O)[C@H]1O | 100 µg/mL, 2 h | Papp B→A | 2.67 ×10⁻⁶ cm/s
Cc1cc(C)c(CNC(=O)c2cc(Cl)c3c(c2C)O[C@@](C)([C@H]2CC[C@H](N(C)C)CC2)O3)c(=O)[nH]1 | 1 µM | Papp B→A | 20.7 ×10⁻⁶ cm/s
O=c1cc(-c2ccc(O)cc2)oc2c([C@@H]3O[C@H](CO)[C@@H](O)[C@H](O)[C@H]3O)c(O)cc(O)c12 | 200 µg/mL | Papp A→B | 0.322 ×10⁻⁶ cm/s
COc1ccc(-c2cc(=O)c3c(O)cc(O[C@@H]4O[C@H](CO[C@@H]5O[C@@H](C)[C@H](O)[C@@H](O)[C@H]5O)[C@@H](O)[C@H](O)[C@H]4O)cc3o2)cc1O | 100 µg/mL, 2 h | Papp B→A | 35.1 ×10⁻⁶ cm/s
CNC(=O)c1ccccc1Nc1cc(Nc2ccc(N3CCOCC3)cc2OC)ncc1C(F)(F)F | 20 µM, 2 h | Papp | 18 ×10⁻⁶ cm/s
